# Data as given in ChEMBL document CHEMBL2163257 (J Med Chem, 2012).
# Active and inactive are the calls of the source. No cut-off for these calls is given here.
# Tests used:
# [1] = Agonist activity at human H2R-C17Y-A271D Gsalphas mutant containing human H2 receptor E2 loop expressed in Sf9 cells by steady state GTPase activity assay; format: functional
# Summary of the method: (§1)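 Mutant H2R-Gsαs fusion proteins in Sf9 membranes were tested by steady-state GTPase hydrolysis: 1.0 mM MgCl2, 100 nM GTP, AppNHp/creatine phosphate regeneration, pH 7.4 Tris, 20 min at 25 °C with [γ-32P/33P]GTP, charcoal separation of Pi.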
# [2] = biological target: Histamine H2 receptor (Cavia porcellus) (UniProt P47747); assay: Intrinsic agonist activity at guinea pig H2R-Gsalphas expressed in Sf9 cells by steady state GTPase activity assay relative to histamine; format: functional
# Sequence of Histamine H2 receptor (Cavia porcellus) (P47747 whole entry): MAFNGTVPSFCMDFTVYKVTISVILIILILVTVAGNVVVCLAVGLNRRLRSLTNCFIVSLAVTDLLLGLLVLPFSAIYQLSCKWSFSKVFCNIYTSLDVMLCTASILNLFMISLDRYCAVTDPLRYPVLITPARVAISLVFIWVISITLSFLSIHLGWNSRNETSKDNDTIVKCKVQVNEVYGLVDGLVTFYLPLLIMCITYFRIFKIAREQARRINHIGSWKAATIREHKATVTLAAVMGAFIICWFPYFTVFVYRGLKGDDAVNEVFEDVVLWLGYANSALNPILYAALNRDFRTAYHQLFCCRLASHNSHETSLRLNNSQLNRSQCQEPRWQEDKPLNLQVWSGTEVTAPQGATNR
# Summary of the method: (§2)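 Steady-state GTPase assay with Sf9 membranes (5–20 µg protein) expressing hH2R- or gpH2R-Gsαs, in 50 mM Tris-HCl pH 7.4. Mix: 1.0 mM MgCl2, 100 µM EDTA, 100 nM GTP, 100 µM AppNHp, 5 mM creatine phosphate, creatine kinase, 0.2% BSA, ligand 0.1 nM–10 µM. After 2 min at 25 °C, [γ-32P]GTP or [γ-33P]GTP was added and reacted 20 min at 25 °C. Charcoal stop; released Pi counted. Emax referenced to histamine (1.0). Two to six experiments, duplicate.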
# Histamine H2 receptor [3] = biological target: T1, Histamine H2 receptor (Homo sapiens, UniProt P25021); assay: Intrinsic agonist activity at human H2R-Gsalphas expressed in Sf9 cells by steady state GTPase activity assay relative to histamine; format: functional; summary of the method: as §2
# T1 sequence (P25021 whole entry): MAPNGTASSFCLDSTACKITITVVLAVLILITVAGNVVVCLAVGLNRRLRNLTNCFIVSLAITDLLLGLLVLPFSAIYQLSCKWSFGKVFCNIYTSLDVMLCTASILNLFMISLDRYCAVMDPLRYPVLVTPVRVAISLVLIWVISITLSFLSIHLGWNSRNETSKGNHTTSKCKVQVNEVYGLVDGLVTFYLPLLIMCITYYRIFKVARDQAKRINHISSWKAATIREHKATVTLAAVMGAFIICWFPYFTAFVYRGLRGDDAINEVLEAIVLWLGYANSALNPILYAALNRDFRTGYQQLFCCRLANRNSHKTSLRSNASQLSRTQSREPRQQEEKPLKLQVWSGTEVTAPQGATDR
# [4] = Agonist activity at guinea pig H2R hE2 loop Gsalphas mutant containing human H2 receptor E2 loop expressed in Sf9 cells by steady state GTPase activity assay; format: functional; conditions: Cavia porcellus; summary of the method: as §1
# Histamine H4 receptor [5] = biological target: T2, Histamine H4 receptor (Homo sapiens, UniProt Q9H3N8); assay: Agonist activity at human H4R-RGS19 Galphai2 Gbeta1gamma2 expressed in Sf9 cells by steady state GTPase activity assay relative to histamine; format: functional
# T2 sequence (Q9H3N8 whole entry): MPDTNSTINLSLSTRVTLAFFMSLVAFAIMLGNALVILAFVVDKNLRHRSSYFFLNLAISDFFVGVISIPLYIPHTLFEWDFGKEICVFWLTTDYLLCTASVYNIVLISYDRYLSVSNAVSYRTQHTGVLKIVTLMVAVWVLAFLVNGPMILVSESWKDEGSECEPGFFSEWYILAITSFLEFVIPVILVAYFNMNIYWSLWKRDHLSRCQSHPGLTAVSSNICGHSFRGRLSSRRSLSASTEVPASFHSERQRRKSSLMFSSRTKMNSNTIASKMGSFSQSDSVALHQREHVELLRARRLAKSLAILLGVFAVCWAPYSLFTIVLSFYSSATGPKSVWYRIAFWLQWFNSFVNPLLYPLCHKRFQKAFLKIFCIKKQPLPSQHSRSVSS
# Summary of the method: (§3)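 Sf9 membranes coexpressing hH4R-RGS19 with Gαi2 and Gβ1γ2 were assayed for GTP hydrolysis with 5.0 mM MgCl2 and 100 mM NaCl (final), 100 nM GTP, 50 mM Tris-HCl pH 7.4. Ligands spanned 0.1 nM–1 mM. Preincubation was 2 min, then 20 min at 25 °C with [γ-32P]GTP or [γ-33P]GTP. Charcoal quench; Pi counted. Sigmoidal nonlinear regression; efficacy relative to histamine.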
# Histamine H3 receptor = Histamine H3 receptor (Homo sapiens, UniProt Q9Y5N1); assay: Agonist activity at human H3R-Galphai2-Gbeta1gamma2-RGS4 expressed in Sf9 cells 0.1 nM to 1 mM by steady state GTPase activity assay; format: functional
# Sequence of Histamine H3 receptor (Q9Y5N1 whole entry): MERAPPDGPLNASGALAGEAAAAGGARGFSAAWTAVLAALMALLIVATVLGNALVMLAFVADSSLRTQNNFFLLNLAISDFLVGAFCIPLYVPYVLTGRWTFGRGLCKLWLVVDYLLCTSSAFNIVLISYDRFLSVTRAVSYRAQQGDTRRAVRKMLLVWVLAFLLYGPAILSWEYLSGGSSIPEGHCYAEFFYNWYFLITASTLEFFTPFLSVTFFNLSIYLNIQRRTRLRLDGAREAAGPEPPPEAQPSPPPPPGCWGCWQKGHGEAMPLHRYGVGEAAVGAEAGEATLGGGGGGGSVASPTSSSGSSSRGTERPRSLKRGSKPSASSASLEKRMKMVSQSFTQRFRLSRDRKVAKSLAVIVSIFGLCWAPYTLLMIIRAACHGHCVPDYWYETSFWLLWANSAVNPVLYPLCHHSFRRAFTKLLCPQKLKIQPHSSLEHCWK
# Histamine H4 receptor [6] = biological target: T2, Histamine H4 receptor; assay: Agonist activity at human H4R-RGS19 Galphai2 Gbeta1gamma2 expressed in Sf9 cells at 0.1 nM to 1 mM by steady state GTPase activity assay; format: functional; summary of the method: as §3
# [7] = biological target: Histamine H2 receptor (Cavia porcellus) (UniProt P47747); assay: Intrinsic agonist activity at H2R in spontaneously beating guinea pig right atrium assessed as increase in heart rate relative to histamine; format: functional, tissue-based; conditions: Cardiac atrium
# Summary of the method: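 Isolated spontaneously beating guinea pig right atrium. Ligand stocks (10 mM) and dilutions were made in fresh bath fluid. Tissue was washed for 30 min and equilibrated for 15 min. […] Emax is relative to maximal histamine heart-rate increase. Three to five experiments.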
# Histamine H2 receptor [8] = biological target: T1, Histamine H2 receptor; assay: Agonist activity at human H2R-Gsalphas expressed in Sf9 cells at 0.1 nM to 10 uM by steady state GTPase activity assay
# Histamine H2 receptor [9] = biological target: Histamine H2 receptor (Cavia porcellus, UniProt P47747); assay: Agonist activity at guinea pig H2R-Gsalphas expressed in Sf9 cells at 0.1 nM to 10 uM by steady state GTPase activity assay; format: functional
# Sequence of Histamine H2 receptor (Cavia porcellus, UniProt P47747) (P47747 whole entry): as the sequence (P47747 whole entry) above
# Summary of the method: as §2, with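 “counted.” for “counted. Emax referenced to histamine (1.0).”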
# [10] = Selectivity index, ratio of EC50 for human H2R-Gsalphas to EC50 for guinea pig H2R-Gsalphas by steady state GTPase activity assay
# [11] = biological target: Histamine H1 receptor (Homo sapiens) (UniProt P35367); assay: Antagonist activity at human H1R-RGS4 expressed in Sf9 cells by steady state GTPase activity assay; format: functional
# Sequence of Histamine H1 receptor (Homo sapiens) (P35367 whole entry): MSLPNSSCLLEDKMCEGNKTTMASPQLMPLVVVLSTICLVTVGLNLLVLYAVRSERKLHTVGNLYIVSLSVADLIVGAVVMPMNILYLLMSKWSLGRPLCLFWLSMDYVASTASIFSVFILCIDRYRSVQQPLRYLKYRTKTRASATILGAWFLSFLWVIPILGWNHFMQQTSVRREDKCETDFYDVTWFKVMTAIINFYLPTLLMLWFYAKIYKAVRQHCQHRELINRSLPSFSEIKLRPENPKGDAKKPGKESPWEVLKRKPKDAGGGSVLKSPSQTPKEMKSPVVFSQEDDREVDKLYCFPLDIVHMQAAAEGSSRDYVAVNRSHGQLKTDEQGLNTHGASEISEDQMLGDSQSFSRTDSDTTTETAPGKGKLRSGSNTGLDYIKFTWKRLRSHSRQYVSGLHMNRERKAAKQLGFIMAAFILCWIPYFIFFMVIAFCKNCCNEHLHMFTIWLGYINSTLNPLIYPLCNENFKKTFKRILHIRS
# Summary of the method: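 Sf9 membranes (5–20 μg protein) co-expressing human H1R with RGS4. Reaction with 1.0 mM MgCl2, 100 μM ATP, 100 nM GTP, AppNHp, creatine phosphate/kinase, 0.2% BSA, 50 mM Tris-HCl pH 7.4. Histamine 100 nM with test ligand 10 nM–1 mM. [γ-32P/33P]GTP added, 20 min at 25 °C. Charcoal stop, released Pi counted. pKB from sigmoidal nonlinear fits.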
# Histamine H2 receptor [12] = biological target: T1, Histamine H2 receptor; assay: Potency index, ratio of pEC50 for compound to pEC50 for histamine at human H2R-Gsalphas expressed in Sf9 cells at 0.1 nM to 10 uM by steady state GTPase activity assay
# Summary of the method: (§4)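 Sf9 membranes expressing human or guinea pig H2R-Gsαs fusion protein, 1.0 mM MgCl2, ATP, 100 nM GTP, AppNHp, creatine phosphate/kinase, BSA, Tris pH 7.4. Agonists 0.1 nM–10 μM, [γ-32P/33P]GTP hydrolysis 20 min at 25 °C, Pi counted. Curves fit by sigmoidal nonlinear regression. Potency given relative to histamine (set to 1.0). Two to six independent experiments in duplicate.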
# [13] = biological target: Histamine H2 receptor (Cavia porcellus) (UniProt P47747); assay: Potency index, ratio of pEC50 for compound to pEC50 for histamine at guinea pig H2R-Gsalphas expressed in Sf9 cells at 0.1 nM to 10 uM by steady state GTPase activity assay; summary of the method: as §4
# [14] = biological target: Histamine H2 receptor (Cavia porcellus) (UniProt P47747); assay: Agonist activity at H2R in spontaneously beating guinea pig right atrium assessed as increase in heart rate in presence of 100 uM H2R antagonist cimetidine; format: functional, tissue-based; conditions: Cardiac atrium
SMILES,Activity [1],Intrinsic activity [2],Intrinsic activity (Histamine H2 receptor [3]),Activity [4],Intrinsic activity [7],other results
N/C(=N\C(=O)CCCCCCC(=O)/N=C(\N)NCCCc1cnc(N)s1)NCCCc1cnc(N)s1,Active,1,0.79,Active,,
N/C(=N\C(=O)CCCCC(=O)/N=C(\N)NCCCc1c[nH]cn1)NCCCc1c[nH]cn1,,1,0.68,,,Intrinsic activity (Histamine H4 receptor [5]): 0.42; EC50 (Histamine H3 receptor): > 10 µM; EC50 (Histamine H4 receptor [6]): 0.0794 µM
Cc1nc(N)sc1CCCN/C(N)=N/C(=O)CCCCCCCCCCCCCCCCCCCCC(=O)/N=C(\N)NCCCc1sc(N)nc1C,,0.58,,,0.62,
N/C(=N\C(=O)CCCCCCCCC(=O)/N=C(\N)NCCCc1c[nH]cn1)NCCCc1c[nH]cn1,Active,0.98,0.81,Active,0.91,Intrinsic activity (Histamine H4 receptor [5]): 0.44; EC50 (Histamine H3 receptor): 0.00178 µM; EC50 (Histamine H4 receptor [6]): 0.00851 µM
Cc1nc(N)sc1CCN [AMTHAMINE],,1.04,0.91,,0.95,
Cc1nc(N)sc1CCCN/C(N)=N/C(=O)CCCCCCCCC(=O)/N=C(\N)NCCCc1sc(N)nc1C,Active,0.79,0.53,Active,0.62,
NC(=NCCCc1nnc[nH]1)NC(=O)CCCCCCCCC(=O)NC(N)=NCCCc1nnc[nH]1,,,,,,EC50 (Histamine H2 receptor [8]): 0.151 µM
Cc1nc(N)sc1CCCNC(=N)NC(=O)CCCCCCCCC(=O)NC(=N)NCCCc1sc(N)nc1C,,,,,,EC50 (Histamine H2 receptor [9]; read-out: EC50): 0.00039 µM
N/C(=N\C(=O)CCCCCCCCC(=O)/N=C(\N)NCCCc1cnc(N)s1)NCCCc1cnc(N)s1,Active,0.94,0.75,Active,,
N/C(=N\C(=O)CCCCCCCCCCCCCCCCCCCCC(=O)/N=C(\N)NCCCc1cnc(N)s1)NCCCc1cnc(N)s1,,0.36,,,,
N/C(=N\C(=O)CCCCCCCCC(=O)/N=C(\N)NCCCc1ncn[nH]1)NCCCc1ncn[nH]1,,0.95,0.49,,,
Cc1nc(N)sc1CCCN/C(N)=N/C(=O)CCc1ccccc1,,0.76,0.79,,,
Cc1nc(N)sc1CCCN/C(N)=N/C(=O)CCCCCCCCCCCCCCC(=O)/N=C(\N)NCCCc1sc(N)nc1C,Active,0.51,0.12,Active,0.53,
N/C(=N\C(=O)CCCCCCCCCCCCCCCCCCCCC(=O)/N=C(\N)NCCCc1c[nH]cn1)NCCCc1c[nH]cn1,,0.19,,,,
N/C(=N\C(=O)CCCCCCC(=O)/N=C(\N)NCCCc1c[nH]cn1)NCCCc1c[nH]cn1,,1.18,0.77,,,Intrinsic activity (Histamine H4 receptor [5]): 0.51; EC50 (Histamine H2 receptor [8]): 0.0562 µM; Ratio EC50 [10]: 17.4; pKb [11]: 6.7; EC50 (Histamine H3 receptor): 0.00417 µM; EC50 (Histamine H2 receptor [9]; read-out: pEC50 (converted)): 0.00324 µM; EC50 (Histamine H4 receptor [6]): 0.0417 µM; Ratio (Histamine H2 receptor [12]): 22.4; Ratio [13]: 372
Cc1nc(N)sc1CCCN/C(N)=N/C(=O)CCCCCCCCCCC(=O)/N=C(\N)NCCCc1sc(N)nc1C,,0.66,0.46,,0.46,
Cc1nc(N)sc1CCCN/C(N)=N/C(=O)CCCCCCCC(=O)/N=C(\N)NCCCc1sc(N)nc1C,,0.9,0.48,,0.71,
Cc1nc(N)sc1CCCN/C(N)=N/C(=O)CCCCC(=O)/N=C(\N)NCCCc1sc(N)nc1C,,0.9,0.68,,0.88,%max [14]: 46%
Cc1nc(N)sc1CCCN/C(N)=N/C(=O)CCCCCCC(=O)/N=C(\N)NCCCc1sc(N)nc1C,Active,0.81,0.62,Active,0.64,
N/C(=N\C(=O)CCCCCCCCCCCCCCC(=O)/N=C(\N)NCCCc1c[nH]cn1)NCCCc1c[nH]cn1,,0.85,0.29,,,EC50 (Histamine H3 receptor): > 1 µM; EC50 (Histamine H4 receptor [6]): 0.339 µM
Cc1nc(N)sc1CCCN/C(N)=N/C(=O)CCCCCCCCC(=O)/N=C(\N)NCCCc1cnc(N)s1,Active,0.89,0.75,Active,,
Cc1nc(N)sc1CCCN/C(N)=N/C(=O)CCCCCCCCC(=O)/N=C(\N)NCCCc1c[nH]cn1,Active,1.01,0.76,Active,,Intrinsic activity (Histamine H4 receptor [5]): 0.52; EC50 (Histamine H3 receptor): 0.00288 µM; EC50 (Histamine H4 receptor [6]): 0.00851 µM
N/C(=N\C(=O)CCCCCCCCCCCCCCC(=O)/N=C(\N)NCCCc1cnc(N)s1)NCCCc1cnc(N)s1,,0.59,0.14,,,
N=C(NCCCc1cnc[nH]1)NC(=O)CCCCCCCCCCCCCCCCCCCCC(=O)NC(N)=NCCCc1cnc[nH]1,,,,,,EC50 (Histamine H3 receptor): 0.447 µM; EC50 (Histamine H4 receptor [6]): > 1 µM
